Measured values pooled from the literature.
Compare with care: the assays were run in different laboratories.
Target: NUAK family SNF1-like kinase 1 (NUAK1, Homo sapiens, UniProt O60285)
Sequence (O60285 1-661, as in one of the studies): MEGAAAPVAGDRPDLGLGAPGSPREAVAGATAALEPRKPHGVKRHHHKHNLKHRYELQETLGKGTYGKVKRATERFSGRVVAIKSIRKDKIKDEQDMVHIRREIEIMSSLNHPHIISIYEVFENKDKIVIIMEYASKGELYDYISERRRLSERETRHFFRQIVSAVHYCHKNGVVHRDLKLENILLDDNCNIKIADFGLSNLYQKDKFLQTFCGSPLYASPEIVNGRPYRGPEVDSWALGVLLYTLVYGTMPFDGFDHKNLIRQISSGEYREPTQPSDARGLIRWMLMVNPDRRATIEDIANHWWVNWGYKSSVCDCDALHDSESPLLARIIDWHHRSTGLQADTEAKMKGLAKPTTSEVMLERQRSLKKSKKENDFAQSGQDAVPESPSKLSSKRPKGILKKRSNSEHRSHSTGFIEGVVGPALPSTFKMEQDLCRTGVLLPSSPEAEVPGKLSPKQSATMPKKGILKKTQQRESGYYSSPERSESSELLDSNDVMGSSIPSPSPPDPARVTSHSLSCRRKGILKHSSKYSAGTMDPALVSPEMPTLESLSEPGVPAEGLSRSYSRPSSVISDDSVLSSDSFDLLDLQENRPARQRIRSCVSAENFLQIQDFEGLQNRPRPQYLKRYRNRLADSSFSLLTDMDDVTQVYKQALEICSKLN

Structure (SMILES) | read-out | technique | concentration | remaining binding [%]
O=C(NCCCN1CCOCC1)c1ccc(Nc2ncc(Cl)c(-c3ccc(Cl)s3)n2)cc1 | binding | competition with immobilised ligand | 1 µM | 0.9
O=C(Nc1c[nH]nc1C(=O)NC1CCNCC1)c1cc(F)cc(F)c1 | binding | competition with immobilised ligand | 1 µM | 76
O=C(c1ccc(Nc2nccc(-c3cc4ccccc4s3)n2)cc1)N1CCC(N2CCCC2)CC1 | binding | competition with immobilised ligand | 1 µM | 22
c1cncc(-c2cccc(Nc3nccc(NC4CCCCC4)n3)c2)c1 | binding | competition with immobilised ligand | 10 µM | 16
COc1ccnn2ncc(-c3ccnc(N(C)C)n3)c12 | binding | – | 1 µM | 82
COc1cnc(Nc2cccc(S(N)(=O)=O)c2)nc1N1CCN(c2ccccc2)C(=O)C1 | binding | competition with immobilised ligand | 1 µM | 86
CCCCN(CCCC)C(=O)CN1C[C@@H](c2cc(OC)c3c(c2)OCO3)[C@H](C(=O)O)[C@H]1CC(C)(C)CCC | cell-free assay | competition with immobilised ligand | 1 µM | 82.4
CN(C)c1ncc(F)c(-c2cnn3ncccc23)n1 | binding | – | 1 µM | 100
O=C1CCc2cc(Nc3cc(OC4CCOCC4)c([N+](=O)[O-])cc3Cl)ccc2N1 | cell-free assay | competition with immobilised ligand | 1 µM | 100
O=C(c1ccc(Nc2ncc(Cl)c(-c3ccc(Cl)s3)n2)cc1)N1CCC(N2CCCC2)CC1 | binding | competition with immobilised ligand | 1 µM | 0.65
CNCc1ccccc1-c1csc([C@H](C)Nc2nc(C)nc3cc(OC)c(OC)cc23)c1 | cell-free assay | competition with immobilised ligand | 1 µM | 90
c1cnn2ncc(-c3ccnc(N4CCC45COC5)n3)c2c1 | binding | – | 1 µM | 100
O=C(NCc1ncc(C(F)(F)F)cc1Cl)c1ccc2c(c1)C1(CCS(=O)(=O)CC1)[C@H](C1CC1)N2S(=O)(=O)c1ccc(F)cc1 | cell-free assay | competition with immobilised ligand | 1 µM | 83
C[C@H]1CCN(c2nccc(-c3cnn4ncccc34)n2)C1 | binding | – | 1 µM | 90
CC(=O)N1CCC(c2ccc(C(=O)NC3=NCCN3)cc2C(F)(F)F)CC1 | cell-free assay | competition with immobilised ligand | 1 µM | 98
N[C@H]1CCN(c2nccc(-c3cnn4ncccc34)n2)C1 | binding | – | 1 µM | 63
C[C@H](c1ccnc(Nc2nc3ccc(-c4cc(N(C)C)ncn4)cc3[nH]2)c1)N1CCN(C(=O)CC(F)(F)F)CC1 | cell-free assay | competition with immobilised ligand | 0.1 µM | 93
CC1CCCN1c1nccc(-c2cnn3ncccc23)n1 (stereo not drawn) | binding | – | 1 µM | 89
